Shown is part of a subset that was picked to be rich in hits.
E-sel inducer – E-selectin induction on HUVECs; P16581; HUVEC E-selectin immunofluorescence imaging; normalized: neutral wells 0, TNF-alpha wells 100; activation, % at 7.58 µM; 0.37% of 260,000 active; AID 686992;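 active = mean E-selectin-positive cell signal at least 10% of the positive control, reached in at least 60% of replicates, without over 20% cell loss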
Target sequence (P16581 whole entry, looked up): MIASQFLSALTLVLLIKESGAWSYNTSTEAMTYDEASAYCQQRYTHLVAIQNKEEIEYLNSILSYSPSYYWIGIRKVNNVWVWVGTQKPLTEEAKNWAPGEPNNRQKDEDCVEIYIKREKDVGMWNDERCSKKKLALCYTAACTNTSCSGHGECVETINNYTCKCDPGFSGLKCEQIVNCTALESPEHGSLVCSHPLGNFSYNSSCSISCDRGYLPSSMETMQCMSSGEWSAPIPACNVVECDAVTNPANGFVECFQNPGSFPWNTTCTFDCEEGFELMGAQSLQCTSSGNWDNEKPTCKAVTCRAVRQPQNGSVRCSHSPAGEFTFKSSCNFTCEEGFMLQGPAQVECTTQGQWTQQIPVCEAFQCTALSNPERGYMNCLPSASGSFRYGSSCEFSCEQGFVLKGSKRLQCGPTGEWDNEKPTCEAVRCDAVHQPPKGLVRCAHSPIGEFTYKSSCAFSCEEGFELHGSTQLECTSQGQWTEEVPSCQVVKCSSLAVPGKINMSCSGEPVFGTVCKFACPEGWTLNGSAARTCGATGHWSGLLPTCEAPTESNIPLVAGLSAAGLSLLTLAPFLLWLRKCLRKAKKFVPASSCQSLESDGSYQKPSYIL
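Read-out: % PE-positive cells | Test system: HUVEC | Doses: One compound dose added by pin transfer | Buffer or medium: EGM-2 over gelatin coat | Signal: Immunofluorescence imaging | Benchmarks: TNF-alpha, DMSO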
Starred values were filed as active, the others as inactive.

SMILES	E-sel inducer
CCNC(=O)[C@@H]1[C@@H](CO)[C@@H]2Cn3c(cccc3=O)[C@H]1N2Cc1cccc(Cl)c1	0
COc1ccc(NC(=O)N(C)C[C@H]2OCCCC[C@H](C)Oc3ccc(NC(=O)C4CCCCC4)cc3C(=O)N([C@H](C)CO)C[C@H]2C)cc1	0
O=C(CNc1ccccc1)N/N=C/c1ccc2c(c1)OCO2	31*
COc1ccc(CN(C)C[C@H]2OCCCC[C@H](C)Oc3ccc(NC(=O)Nc4ccc(F)cc4)cc3C(=O)N([C@H](C)CO)C[C@H]2C)cc1	0
CCCNC(=O)N1CC2(CCN(C(=O)c3cccnc3)CC2)c2c([nH]c3cc(OC)ccc23)[C@@H]1CO	0
C[C@H](CO)N1C[C@H](C)[C@H](CN(C)Cc2ccncc2)Oc2ccc(NC(=O)Nc3ccccc3)cc2CC1=O	0
C[C@H]1CN([C@@H](C)CO)C(=O)c2cccc(NS(=O)(=O)c3ccccc3)c2O[C@@H]1CN(C)Cc1ccc(Oc2ccccc2)cc1	0
O=C(C[C@H]1C[C@@H]2c3cc(NC(=O)C4CCC4)ccc3O[C@@H]2[C@@H](CO)O1)NCC(F)(F)F	0
CC(C)c1ccc(N(C(=O)c2ccco2)C(C(=O)NC2CCCC2)c2ccncc2)cc1 (configuration not stated)	0
Cc1noc(C)c1S(=O)(=O)Nc1ccc2c(c1)C(=O)N([C@@H](C)CO)C[C@H](C)[C@H](CN(C)Cc1ccc3c(c1)OCO3)O2	401*
O=C(C1CCCCC1)N1CC[C@@H]2[C@H](CO)Nc3ccc(C#Cc4ccc(F)cc4)cc3[C@@H]21	22
CCCN(C)C[C@H]1OCCCC[C@@H](C)Oc2ccc(NC(=O)c3ccncc3)cc2C(=O)N([C@@H](C)CO)C[C@H]1C	1
COc1ccc(CCNC(=O)CCS(=O)(=O)c2ccc3c(c2)NC(=O)CS3)cc1OC	0
N#C[C@H]1[C@@H](c2ccccc2C2=CCCCC2)[C@H](CO)N1S(=O)(=O)c1cccc(F)c1	0
Cc1cccc(C)c1NC(=O)C1C(c2ccc3c(c2)OCO3)=Nc2ccccc2N1C(=O)c1cccc(C(F)(F)F)c1 (configuration not stated)	0
CCCNC(=O)C[C@H]1CC[C@@H]2[C@@H](COc3ccc(NC(=O)NC(C)C)cc3C(=O)N2C)O1	0
O=c1[nH]c(CSc2ncnc3sc(-c4ccccc4)cc23)nc2ccccc12	-1
COC(=O)C1=C(C)NC(C)=C(C(=O)OC)C1C(=O)OC(C)C(=O)c1ccccc1 (configuration not stated)	77*
CC1=NN(c2ccccc2)C(=O)C1N=Nc1ccccc1 (configuration not stated)	60*
CC(=O)N1CCC(C(=O)N2c3ccccc3N=C(c3ccc4c(c3)OCO4)C2C(=O)Nc2c(C)cccc2C)CC1 (configuration not stated)	0
COc1ccccc1-c1cn(CC[C@H]2CC[C@H](NC(=O)C3CC3)[C@@H](CO)O2)nn1	0
C[C@H]1CN([C@@H](C)CO)S(=O)(=O)c2ccc(C3=CCCC3)cc2O[C@@H]1CN(C)C(=O)CN(C)C	0
C[C@@H]1CCCCO[C@@H](CN(C)C(=O)NC2CCCCC2)[C@H](C)CN([C@H](C)CO)C(=O)c2cc(NC(=O)CCC(F)(F)F)ccc2O1	0
O=C(NCC1CC1)[C@@H]1[C@@H](CO)[C@@H]2Cn3c(cccc3=O)[C@H]1N2C(=O)c1cccnc1	-1
CC(=O)Nc1ccc2c(c1)C(=O)N(C)[C@@H]1CC[C@@H](CC(=O)NC3CCCCC3)O[C@@H]1CO2	0
SMILES	E-sel inducer
C[C@H]1CN([C@@H](C)CO)C(=O)Cc2cc(NS(=O)(=O)c3ccc(Cl)cc3)ccc2O[C@H]1CN(C)C(=O)Nc1cccc2ccccc12	20
O=C(NC(=S)Nc1ccccn1)c1cncc(Br)c1	26*
C[C@H]1CN([C@@H](C)CO)C(=O)Cc2cc(NC(=O)c3ccncc3)ccc2O[C@H]1CN(C)C(=O)Nc1ccc(F)cc1	0
Cc1noc(C)c1NC(=O)N(C)C[C@@H]1Oc2ccc(NS(=O)(=O)c3cccs3)cc2C(=O)N([C@H](C)CO)C[C@H]1C	-8
CC(=O)c1ccc(N(C(=O)CNC(=O)c2ccco2)C(C(=O)NC2CCCC2)c2ccc(C)o2)cc1 (configuration not stated)	33*
C[C@@H]1CCCCO[C@H](CN(C)C(=O)Nc2ccc3c(c2)OCO3)[C@@H](C)CN([C@H](C)CO)C(=O)c2cc(NS(=O)(=O)c3cn(C)cn3)ccc2O1	0
C[C@H]1CN([C@@H](C)CO)C(=O)Cc2cc(NS(=O)(=O)c3cn(C)cn3)ccc2O[C@H]1CN(C)CC1CCCCC1	0
O=C(c1ccccn1)N1CC(=O)N2[C@@H](CO)[C@@H](c3ccc(C#CCc4ccccc4)cc3)[C@@H]2C1	0
CC(C)CC#Cc1ccc([C@@H]2[C@H]3CN(C(=O)Nc4ccc(F)cc4)CC(=O)N3[C@H]2CO)cc1	0
COc1ccc(S(=O)(=O)Nc2cccc3c2O[C@H](CN(C)C(=O)Nc2c(C)noc2C)[C@H](C)CN([C@H](C)CO)C3=O)cc1	96*
O=C(C[C@H]1CC[C@@H]2[C@H](COC[C@H](O)CN2Cc2cccc(-c3ccncc3)c2)O1)N1CCN(c2ccccc2)CC1	0
C[C@@H]1CN([C@@H](C)CO)C(=O)c2cc(NC(=O)CCCN(C)C)ccc2O[C@H]1CN(C)S(=O)(=O)c1ccc(F)cc1	2
C[C@@H]1CN([C@@H](C)CO)C(=O)c2cc(NC(=O)CCC(F)(F)F)ccc2O[C@@H]1CN(C)Cc1ccc(C(F)(F)F)cc1	2
N#Cc1cc2c([nH]c1=O)CCCC2	0
C[C@@H]1CN([C@@H](C)CO)C(=O)Cc2cc(NS(=O)(=O)c3cn(C)cn3)ccc2O[C@H]1CN(C)C	0
CCC(=O)Nc1ccc2c(c1)C(=O)N(C)[C@@H]1CC[C@@H](CC(=O)NCCc3ccccc3)O[C@@H]1CO2	0
C[C@@H]1CN([C@H](C)CO)C(=O)c2cc(NS(=O)(=O)c3cccs3)ccc2O[C@H]1CN(C)S(=O)(=O)c1cccs1	0
CCNC(=O)C[C@H]1CC[C@H]2[C@@H](COC[C@H](O)CN2Cc2ccc(Cl)c(Cl)c2)O1	0
C[C@@H](NC(=O)C[C@@H]1C[C@H]2c3cc(NC(=O)c4cccnc4)ccc3O[C@H]2[C@@H](CO)O1)c1ccccc1	0
CC(C)NC(=O)N(C)C[C@H]1Oc2ncc(C#CCc3ccccc3)cc2C(=O)N([C@H](C)CO)C[C@H]1C	0
CC(=O)N1[C@@H]2c3cccc(=O)n3C[C@H]1[C@H](CO)[C@H]2C(=O)NCC1CCCCC1	0
O=C(NC(=S)Nc1ccccc1O)c1cncc(Br)c1	0
COc1ccc(NC(=O)Nc2ccc3c(c2)C(=O)N([C@H](C)CO)C[C@@H](C)[C@H](CN(C)S(=O)(=O)c2c(C)noc2C)OCCCC[C@H](C)O3)cc1	0
COc1ccccc1-c1cnc2c(c1)C(=O)N([C@@H](C)CO)C[C@@H](C)[C@@H](CN(C)CC1CCOCC1)O2	0
Cc1noc(C)c1S(=O)(=O)Nc1ccc2c(c1)C(=O)N([C@H](C)CO)C[C@H](C)[C@H](CN(C)Cc1ccc3c(c1)OCO3)OCCCC[C@@H](C)O2	0
C[C@@H]1CN([C@@H](C)CO)C(=O)Cc2cc(NC(=O)c3ccncc3)ccc2O[C@@H]1CN(C)S(C)(=O)=O	37*
C[C@H]1CN([C@@H](C)CO)S(=O)(=O)c2ccc(C3=CCCCC3)cc2O[C@@H]1CN(C)Cc1cncnc1	0
O=C1[C@@H]2Cc3c([nH]c4ccccc34)C(c3ccc([N+](=O)[O-])cc3)N2C(=O)CN1C1CC1 (some centres not stated)	3

Bioassay records: PubChem BioAssay, Broad Institute
